An excerpt weighted towards active compounds, which were near 2% of everything screened.
HGIII-sPLA2 inh: Blocks human group III sPLA2 activity; QFRET BODIPY PC-A2 liposome hydrolysis, fluorescence; inhibition, % at 12.2 µM; 370,000 tested, 0.56% active; AID 743126;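 active means inhibition above mean plus 3 SD of compounds lying within the high and low control bounds, cut at about 19% in these data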
Xi reactivation: activators of X-chromosome reactivation in mouse fibroblasts; XiGFP mouse fibroblasts, % GFP-positive cells imaging, 3 d; cells co-treated with 5-aza-dC sensitizer; scaled so ellipticine positive control = 100%; activation, % at 7.58 µM; 360,000 tested, 0.055% active;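 active means mean normalized replicate activation at least 10% and every replicate at or above 10%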
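System: 68-5-11 XiGFP fibroblast line; Timing: 3 days compound exposure; Compound dosing: one concentration, pinned; Benchmarks: positive control ellipticine, 6 µM final; Buffer or medium: DMEM containing 5-aza-dC.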
ARNT TACC3 PPI: ARNT/TACC3 interaction disruption. 390,000 tested, 0.66% active. inhibition, % at 9.99 µM. Q9Y6A5. AID 623870. AlphaScreen His-ARNT PAS-B/GST-TACC3 binding, luminescence; TACC3 fragment carries E629A point mutation;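 active means mean inhibition of replicates at least 50% and at least half of replicates each reaching 50%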
NSD2 inh: blocks human histone methyltransferase NSD2; O96028; AID 743445; inhibition, % at 12.5 µM; NSD2 peptide methylation, AlphaScreen, 120 min; 310,000 tested, 0.54% active; in the data active means inhibition above about 50%
SR-BI DiI-HDL act: enhances SR-BI lipid uptake from DiI-HDL; 320,000 tested, 0.096% active; CHO ldlA[mSR-BI] cells, DiI-HDL uptake fluorescence, 3 h; 100 = double the neutral-control signal; activation, % at 12.5 µM;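 active means mean replicate activation of at least 60% and every replicate at or above 60%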
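Assay system: LDL receptor-deficient CHO ldlA cells overexpressing murine SR-BI / Medium: BSA-supplemented, HEPES-buffered Ham's F12, pH 7.4 / Probe or stimulus: DiI-labelled HDL at 10 µg/mL final / Timing: compound with DiI-HDL co-incubation, 3 h at 37 °C / Technique: bottom-read cell fluorescence after medium removal, ex 550/em 595 nm / Measure: HDL uptake via cellular fluorescence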
SR-BI DiI inh: blocks mouse SR-BI lipid uptake from DiI-HDL | inhibition, % at 12.5 µM | Q61009 | ldlA[mSR-BI] CHO cells, DiI-HDL uptake fluorescence, 3 h | 320,000 tested, 0.96% active;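 active means mean replicate inhibition of at least 70% and a set share of replicates each scoring 70 or more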
Target sequence (Q61009 whole entry, looked up): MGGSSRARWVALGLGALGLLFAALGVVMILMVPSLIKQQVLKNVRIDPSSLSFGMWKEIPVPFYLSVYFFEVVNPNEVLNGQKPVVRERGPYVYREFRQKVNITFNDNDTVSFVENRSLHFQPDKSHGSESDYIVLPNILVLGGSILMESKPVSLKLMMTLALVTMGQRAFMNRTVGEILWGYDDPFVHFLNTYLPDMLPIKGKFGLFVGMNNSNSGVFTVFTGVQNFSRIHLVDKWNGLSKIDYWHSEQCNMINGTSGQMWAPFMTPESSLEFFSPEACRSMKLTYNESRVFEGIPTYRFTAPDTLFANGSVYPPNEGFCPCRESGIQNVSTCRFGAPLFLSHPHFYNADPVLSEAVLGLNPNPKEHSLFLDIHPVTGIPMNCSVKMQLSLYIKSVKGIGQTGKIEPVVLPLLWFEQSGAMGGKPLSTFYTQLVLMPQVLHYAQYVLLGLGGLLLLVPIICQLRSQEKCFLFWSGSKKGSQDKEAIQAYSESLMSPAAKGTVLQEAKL
A number is an active result; i = inactive; nt = not tested or not shown; ! = repeats disagree.

SMILES	HGIII-sPLA2 inh	Xi reactivation	ARNT TACC3 PPI	NSD2 inh	SR-BI DiI-HDL act	SR-BI DiI inh
O=C(N/N=C/c1c(O)n(-c2cccc3ccccc23)c(=O)[nH]c1=O)c1ccncc1	i	i	68	i	i	i
CCCCCCCSc1cc(OC)c(CCNC)cc1OC	i	nt	i	68.6	i	i
CCCCn1c(O)c(C(CC)=NCc2cc(OC)cc(OC)c2)c(=O)[nH]c1=O	i	nt	i	i	i	i
COc1ccc(CC2c3cc(OC)c(OC)cc3CCN2C)cc1O (stereo unspecified)	i	i	i	nt	i	i
CCCCCCn1c(O)c(/C=N/N2CCCCCC2)c(=O)[nH]c1=O	i	i	i	i	150.7	i
N#Cc1cccc(-c2ccc([C@@H]3[C@H](CO)N4CCCCN(C(=O)Cc5cccnc5)C[C@@H]34)cc2)c1	nt	i	i	nt	nt	nt
CN(C)c1ccc(NC(=O)CN2C(=O)CN=C(c3ccccc3)c3ccccc32)cc1	i	nt	i	i	i	82.7
C=CCn1c(O)c(N=Nc2c(C)n(C)n(-c3ccccc3)c2=O)c(=O)[nH]c1=S	i	i	62.8	i	i	i
O=P(N1CCCCCC1)(N1CCCCCC1)N1CC1	i	i	i	i	i	i
CC(CC(C#N)(c1ccccc1)c1ccccc1)N(C)C (stereo unspecified)	i	nt	i	nt	i	i
Cn1c(O)c(C(c2ccncc2)c2c(O)n(C)c(=S)n(C)c2=O)c(=O)n(C)c1=S	i	nt	47	i	i	i
COc1ccc(Cn2c(O)c(C=NCCN3CCOCC3)c(=O)[nH]c2=O)cc1	i	nt	i	i	i	i
COc1cc2c(cc1OC)-c1c3c(cc4c1[C@@H](C2)N(C)CC4)OCO3	i	i	35.3	nt	i	i
COc1ccc(Cn2c(O)c(/C=N/NC(=O)c3ccncc3)c(=O)[nH]c2=O)cc1	i	i	58	i	i	i
CCn1c(O)c(/C=N/NC(=O)c2ccccc2)c(=O)[nH]c1=S	i	i	63	i	i	i
CC=Cc1ccc2n(c1=O)C[C@H]1[C@H](CO)[C@@H](C(=O)OC)[C@@H]2N1CC1CC1 (mixture of isomers)	nt	i	i	nt	nt	nt
O=C(O)[C@@H]1[C@@H](CO)[C@@H]2Cn3c(ccc(-c4ccncc4)c3=O)[C@H]1N2S(=O)(=O)c1ccccc1F	nt	i	i	nt	nt	nt
CCCCCCC(=O)N/N=C/c1c(O)n(C2CC2)c(=S)[nH]c1=O	i	i	30.1	i	i	i
COc1ccc2c(c1)c(C(=O)CN1CCC3(CC1)OCCO3)c(C)n2Cc1ccccc1	i	nt	i	i	i	i
CCOc1ccc(-n2c(O)c(N=Nc3c(C)n(C)n(-c4ccccc4)c3=O)c(=O)[nH]c2=O)cc1	i	i	59.8	i	i	i
C[C@H]1CN([C@@H](C)CO)C(=O)CCCn2nncc2CO[C@@H]1CN(C)C(=O)Oc1ccccc1	i	i	i	nt	nt	nt
CC(CO)(CO)N=Cc1c(O)n(-c2cccc3ccccc23)c(=O)[nH]c1=O	i	nt	i	i	i	i
Cc1ccc(C2=NCC(=O)N(CC(=O)N3CCCCC3)c3sc(C)c(C)c32)cc1	i	nt	i	i	i	87.9
O=C1NC(=O)N(c2cccc(Cl)c2)C(=O)/C1=C\c1ccc(Sc2nc3ccccc3[nH]2)o1	i	i	nt	70.6	i	i
O=C1NC(=O)N(c2ccccc2F)C(=O)/C1=C/c1ccc(Sc2nc3ccccc3[nH]2)o1	i	i	nt	87.0	i	i
COC(=O)[C@@H]1[C@@H](CO)[C@@H]2Cn3c(ccc(-c4cccc(F)c4)c3=O)[C@H]1N2C(=O)CC1CC1	nt	i	i	nt	nt	nt
O=C(N/N=C/c1c(O)n(CCc2ccc(F)cc2)c(=O)[nH]c1=O)c1ccccc1	i	i	nt	i	nt	nt
CN(C)[C@@H]1C(=O)C(C(N)=O)=C(O)[C@@]2(O)C(=O)C3=C(O)c4c(O)cccc4[C@@](C)(O)[C@H]3[C@H](O)[C@@H]12	i	i	52!	nt	i	i

Screening data (PubChem)
